Source: ChEMBL document CHEMBL5136964, “Truncated S-MGBs: towards a parasite-specific and low aggregation chemotype” (RSC Med Chem, 2021)
In brackets after ≈: the same amount, converted by molar mass.

Tests used:
[1] = system: Trypanosoma brucei brucei; assay: Antiparasitic activity against bloodstream form of Trypanosoma brucei brucei Lister 427 measured after 48 hrs by alamar blue assay; type: functional
[2] = system: Trypanosoma congolense; assay: Antitrypanosomal activity against bloodstream form of Trypanosoma congolense IL3000 measured after 48 hrs by alamar blue assay; type: functional, organism-based; details: IL3000, 48 h
Method in brief: (§1)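 Bloodstream-form T. congolense IL3000 and derived diminazene-resistant lines were grown at 34 °C in humidified 5% CO2 in supplemented MEM with 20% goat serum. Cells at 2.5×10^5 per mL were seeded into serial compound dilutions and incubated 48 h. 0.49 mM resazurin solution was then added for a further 24 h.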

[3] = system: Trypanosoma vivax; assay: Antitrypanosomal activity against Trypanosoma vivax STIB 719 by [3H]-hypoxanthine incorporation assay; type: functional, organism-based
[4] = system: Trypanosoma congolense; assay: Antitrypanosomal activity against bloodstream form of diminazene-resistant Trypanosoma congolense DimR measured after 48 hrs by alamar blue assay; type: functional, organism-based; method in brief: as §1
[5] = system: Trypanosoma congolense; assay: Antitrypanosomal activity against bloodstream form of diminazene-resistant Trypanosoma congolense EMS MUT DimR measured after 48 hrs by alamar blue assay; type: functional, organism-based; method in brief: as §1
[6] = Resistance factor, ratio of EC50 for bloodstream form of diminazene-resistant Trypanosoma congolense DimR to EC50 for bloodstream form of wild-type Trypanosoma congolense; type: functional
Method in brief: (§2)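 The ratio was taken from Alamar Blue EC50s for resistant and wild-type IL3000 bloodstream-form T. congolense. Cells at 2.5×10^5 per mL were grown at 34 °C in 5% CO2 in supplemented MEM with compound for 48 h, then with resazurin for 24 h.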

[7] = Resistance factor, ratio of EC50 for bloodstream form of diminazene-resistant Trypanosoma congolense EMS MUT DimR to EC50 for wild-type bloodstream form of Trypanosoma congolense; type: functional; method in brief: as §2
[8] = system: Trypanosoma brucei brucei; assay: Antiparasitic activity against bloodstream form of tbat1-/- deficient Trypanosoma brucei brucei measured after 48 hrs by alamar blue assay; type: functional, organism-based
[9] = system: Trypanosoma brucei brucei; assay: Antiparasitic activity against bloodstream form of Trypanosoma brucei brucei B48 measured after 48 hrs by alamar blue assay; type: functional, organism-based; details: B48, 48 h
[10] = Resistance factor, ratio of EC50 for bloodstream form of tbat1-/- deficient Trypanosoma brucei brucei to EC50 for wild-type bloodstream form of Trypanosoma brucei brucei; type: functional
[11] = Resistance factor, ratio of EC50 for bloodstream form of Trypanosoma brucei brucei B48 to EC50 for wild-type bloodstream form of Trypanosoma brucei brucei; type: functional
[12] = system: Trypanosoma brucei brucei; assay: Antiparasitic activity against wild-type Trypanosoma brucei brucei measured after 48 hrs by alamar blue assay; type: functional, organism-based
[13] = system: Trypanosoma congolense; assay: Antitrypanosomal activity against bloodstream form of Trypanosoma congolense measured after 48 hrs by alamar blue assay; type: functional, organism-based; method in brief: as §1
[14] = system: Staphylococcus aureus; assay: Antibacterial activity against Staphylococcus aureus ATCC 43300 measured after 18 hrs by two-fold serial dilution method; type: functional
[15] = system: Enterococcus faecalis; assay: Antibacterial activity against Enterococcus faecalis ATCC 51299 measured after 18 hrs by two-fold serial dilution method; type: functional
[16] = system: DNA; assay: Binding affinity to DNA (unknown origin) assessed as change in melting temperature at 2:1 compound to DNA ratio by UV-visible spectrophotometry; type: nucleic-acid assay
Method in brief: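 Duplex oligomer at 6 × 10⁻⁶ M in 10 mM PBS (pH 7.4) with 50 mM NaCl was annealed (90 °C, then unaided cooling) and mixed at 2 S-MGB:1 helix; the reference had no ligand. Samples were heated 10–90 °C and cooled 80–10 °C at 0.5 °C min⁻¹, with A260 recorded. Tm came from a Boltzmann sigmoid fit; three repeats.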

[17] = system: Leishmania donovani; assay: Antileishmanial activity against Leishmania donovani MHOM/ET/67:LV82 amastigotes infected in BMDM cell measured after 48 hrs by luciferase assay; type: functional, organism-based; details: MHOM/ET/67:LV82, BMDM
Method in brief: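 Bone marrow-derived macrophages (0.5×10^5/well) were infected at a 20:1 […] ratio with luciferase-expressing L. donovani LV82. Free parasites were removed at 24 h post-infection, then doubling dilutions were added, starting at 25 or 20 μg mL⁻¹ from a 1 mg mL⁻¹ DMSO stock. At 72 h, luciferin (150 μg mL⁻¹) was added and bioluminescence suppression read against controls.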

[18] = Cytotoxicity against rat L6 cells assessed as reduction in cell viability measured after 69 hrs by alamar blue assay; type: toxicity, cell-based
[19] = Aggregation property of compound in 0.1 M pH 5 sodium acetate buffer at 1.5 mM by 1H-NMR spectra analysis; type: physicochemical; details: pH 5, 1500 µM
[20] = Aggregation property of compound in 45% DMSO-d6:55% 0.1 M pH 5 sodium acetate buffer at 1.5 mM by 1H-NMR spectra analysis; type: physicochemical; details: pH 5, 1500 µM
Method in brief: (§3)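 Proton NMR series at a fixed 1.5 mM S-MGB. DMSO-d6 was stepped down by 5% from 80% to 25% by adding 0.1 M pH 5 sodium acetate buffer, giving twelve solvent compositions per compound.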

[21] = Aggregation property of compound in 70% v/v 0.1 M pH 5 sodium acetate buffer in DMSO-d6 at 1.5 mM by 1H-NMR spectra analysis; type: physicochemical; details: pH 5, 1500 µM; method in brief: as §3
[22] = Diffusion coefficient of compound in 50% v/v pH 5 sodium acetate buffer in DMSO-d6 at 1.5 mM by DOSY analysis; type: physicochemical; details: pH 5, 1500 µM
[23] = Aggregation property of compound at 1.5 mM by 1H-NMR spectra analysis; details: 1500 µM

SMILES	EC50 [1] [nM]	MIC80 [14] [µM]	MIC80 [15] [µM]	ΔTm [16] [°C]	further results
N=C(N)c1ccc(/N=N/Nc2ccc(C(=N)N)cc2)cc1 [DIMINAZENE]	500	–	–	–	EC50 [2]: 130 nM; EC50 [3]: 170 nM; EC50 [4]: 2100 nM; EC50 [5]: 2300 nM; Ratio EC50 [6]: 9.5; Ratio EC50 [7]: 10.9; EC50 [8]: 180 nM; EC50 [9]: 80 nM; Ratio EC50 [10]: 5.9; Ratio EC50 [11]: 2.6; EC50 [12]: 30 nM; EC50 [13]: 200 nM
COc1cccc(/C=C/c2ccc(C(=O)Nc3cc(C(=O)N4CCN(C)CC4)n(C)c3)cc2)c1	> 50000	> 50	> 50	0	–
COc1ccc(/C=C/c2ccc(C(=O)Nc3cc(C(=O)N4CCN(C)CC4)n(C)c3)cn2)cc1	> 50000	> 50	> 50	0	–
COc1cccc(/C=C/c2ccc(C(=O)Nc3cc(C(=O)NN(C)C)n(C)c3)cc2)c1	–	–	–	0	–
Cn1cc(NC(=O)c2ccc(/C=C/c3cnc4ccccc4c3)cc2)cc1C(=O)NCCN1CCOCC1	3120	> 50	> 50	10	EC50 [17]: 1600 nM; EC50 [2]: 870 nM; EC50 [3]: 760 nM; EC50 at 69 h [18]: 6700 nM; EC50 [4]: 3100 nM; EC50 [5]: 3200 nM; Ratio EC50 [6]: 0.9; Ratio EC50 [7]: 0.9; EC50 [8]: 550 nM; EC50 [9]: 600 nM; Ratio EC50 [10]: 0.5; Ratio EC50 [11]: 0.5; Activity [19]: Active; Activity [20]: Active; Activity [21]: Active; D [22]: 1.75 10^-10 m²/s; EC50 [12]: 1200 nM; EC50 [13]: 3400 nM; Activity [23]: Active
COc1cccc(/C=C/c2ccc(C(=O)Nc3cc(C(=O)NCCN4CCOCC4)n(C)c3)cc2)c1	> 50000	> 50	> 50	0	–
COc1ccc(/C=C/c2ccc(C(=O)Nc3cc(C(=O)Nc4cc(C(=O)NCCN5CCOCC5)n(C)c4)n(C)c3)cn2)cc1	1560	1.56 (≈ 0.954 µg/mL)	3.12 (≈ 1.91 µg/mL)	12	–
CN[C@H](CC(C)C)C(=O)N[C@H]1C(=O)N[C@@H](CC(N)=O)C(=O)N[C@H]2C(=O)N[C@H]3C(=O)N[C@H](C(=O)N[C@H](C(=O)O)c4cc(O)cc(O)c4-c4cc3ccc4O)[C@H](O)c3ccc(c(Cl)c3)Oc3cc2cc(c3O[C@@H]2O[C@H](CO)[C@@H](O)[C@H](O)[C@H]2O[C@H]2C[C@](C)(N)[C@H](O)[C@H](C)O2)Oc2ccc(cc2Cl)[C@H]1O [VANCOMYCIN]	–	0.39 (≈ 0.565 µg/mL)	6.25 (≈ 9.06 µg/mL)	–	–
Cn1cc(NC(=O)c2cc(NC(=O)c3ccc(/C=C/c4cnc5ccccc5c4)cc3)cn2C)cc1C(=O)NCCN1CCOCC1 [MGB-BP-3]	< 190	0.2 (≈ 0.126 µg/mL)	0.78 (≈ 0.493 µg/mL)	20	Activity [19]: Active; Activity [20]: Active; D [22]: 1.07 10^-10 m²/s; Activity [23]: Active
COc1ccc(/C=C/c2ccc(C(=O)Nc3cc(C(=O)NN(C)C)n(C)c3)cn2)cc1	> 50000	> 50	> 50	0	–
CN1CCN(C(=O)c2cc(NC(=O)c3ccc(/C=C/c4cnc5ccccc5c4)cc3)cn2C)CC1	–	–	–	2	–
COc1cccc(/C=C/c2ccc(C(=O)Nc3cc(C(=O)Nc4cc(C(=O)NCCN5CCOCC5)n(C)c4)n(C)c3)cc2)c1	780	6.25 (≈ 3.82 µg/mL)	25 (≈ 15.3 µg/mL)	10	–
